One experiment relates to T98G. Put plainly: Cytotoxicity against apoptotic-resistant human T98G cells assessed as growth inhibition after 72 hrs by MTT-based colorimetric assay. It counts as functional, cell-based. The method in brief:
(§1)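 MTT colorimetric assay, 72 h exposure to the fumarate salt. Read-out is reduction of MTT to formazan by living cells. IC50 is the concentration that reduces the whole cell population by 50%. Six replicates per condition. Where compounds were not tested on every line, apoptosis-sensitive lines were PC3, MCF-7, LoVo and B16F10, and apoptosis-resistant lines were U373, T98G, A549 and SK-MEL-28.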
(Tetrazolium dyes change colour on reduction, which living cells bring about.)

In a further experiment the test system is PC-3. Put plainly: Cytotoxicity against apoptotic-sensitive human PC3 cells assessed as growth inhibition after 72 hrs by MTT-based colorimetric assay. It counts as functional, cell-based. The method in brief:
as §1

The subject of another experiment is LoVo. As to the kind of experiment: Cytotoxicity against apoptotic-sensitive human LoVo cells assessed as growth inhibition after 72 hrs by MTT-based colorimetric assay. The class given is functional, cell-based. The method, boiled down:
as §1

A short description of experiment [1]: Cytotoxicity against apoptotic-resistant human U373 cells assessed as growth inhibition after 72 hrs by MTT-based colorimetric assay. The class given is functional, cell-based, U-373MG ATCC. The method in brief:
as §1

The subject of the next experiment is SK-MEL-28. Put plainly: Cytotoxicity against apoptotic-resistant human SK-MEL-28 cells assessed as growth inhibition after 72 hrs by MTT-based colorimetric assay. It counts as functional, cell-based. The method in brief: as §1
In another experiment the test system is A549. As to the kind of experiment: Cytotoxicity against apoptotic-resistant human A549 cells assessed as growth inhibition after 72 hrs by MTT-based colorimetric assay. The class given is functional, cell-based. The method, boiled down:
as §1

The next experiment concerns MCF7. As to the kind of experiment: Cytotoxicity against apoptotic-sensitive human MCF7 cells assessed as growth inhibition after 72 hrs by MTT-based colorimetric assay. The class given is functional, cell-based. The method in brief:
as §1

pIC50: −log10 of the molar value. Several values for one entry are separate records, joined by “and”; a condition that tells them apart may be missing. Equal values may be shown once. A value given as a limit tells only on which side of the number the result lay.

The term pIC50 denotes the negative decadic logarithm of the IC50, by convention in mol/L. As for `Cn1c2cnc1OCCCCCCCCCCCOc1ccccc1-2`, the pIC50 with T98G (Homo sapiens, T98G, 72 h) is 4.25; in the experiment with PC-3 (Homo sapiens, PC-3, 72 h), 4.44; in the experiment on LoVo (Homo sapiens, LoVo, 72 h), 4.49; in experiment [1] (Homo sapiens, U373 MG, 72 h) it was 4.32; in the experiment on SK-MEL-28 (Homo sapiens, SK-MEL-28, 72 h), 4.33; in the experiment with A549 (Homo sapiens, A549, 72 h), 4.44. Further, the pIC50 in the experiment on MCF7 (Homo sapiens, MCF7, 72 h) is 4.39.
For `Cn1c2cnc1OCCCCCCCCCOc1ccccc1-2`, the pIC50 was 4.13 in the experiment with T98G (Homo sapiens, T98G, 72 h); 4.21 in the experiment with PC-3 (Homo sapiens, PC-3, 72 h); 4.47 in the experiment with LoVo (Homo sapiens, LoVo, 72 h); 4.11 in experiment [1] (Homo sapiens, U373 MG, 72 h); 4.14 in the experiment with SK-MEL-28 (Homo sapiens, SK-MEL-28, 72 h); 4.16 in the experiment with A549 (Homo sapiens, A549, 72 h). Moreover, the negative logarithm of the IC50 (pIC50) in the experiment on MCF7 (Homo sapiens, MCF7, 72 h) was 4.15.
As for `C=CCCCCOc1cc2ccccc2cc1-c1cnc(OCCC=C)n1C`, the pIC50 in the experiment on T98G (Homo sapiens, T98G, 72 h) is 4.49; in the experiment with PC-3 (Homo sapiens, PC-3, 72 h), 4.85; with LoVo (Homo sapiens, LoVo, 72 h), 4.60; in experiment [1] (Homo sapiens, U373 MG, 72 h) it was 4.57; in the experiment with SK-MEL-28 (Homo sapiens, SK-MEL-28, 72 h), 4.60; in the experiment on A549 (Homo sapiens, A549, 72 h) it was 4.68. Further, the pIC50 in the experiment on MCF7 (Homo sapiens, MCF7, 72 h) was 4.60.
On to `Cn1c2cnc1OCCCCCCCCOc1ccccc1-2` (single isomer, unassigned; atropisomer), for which the pIC50 was 4.12 and 4.04 in the experiment on T98G (t98g); 4.31 and 4.24 in the experiment with PC-3 (pc-3); 4.43 and 4.20 in the experiment with LoVo (lovo); 4.15 in experiment [1] (u-373mg atcc); 4.19 and 4.18 with SK-MEL-28 (sk-mel-28); 4.23 and 4.27 in the experiment on A549 (a549). In the experiment with MCF7 (mcf7), the pIC50 was 4.36 and 4.37.
With `C=CCCCCOc1ccccc1-c1cnc(OCCCC=C)n1C`, the pIC50 with T98G (Homo sapiens, T98G, 72 h) was 5.52; in the experiment on PC-3 (Homo sapiens, PC-3, 72 h), 4.55; with LoVo (Homo sapiens, LoVo, 72 h) it was 5.40; in experiment [1] (Homo sapiens, U373 MG, 72 h), 5.30; in the experiment on SK-MEL-28 (Homo sapiens, SK-MEL-28, 72 h), 4.72; in the experiment on A549 (Homo sapiens, A549, 72 h) it was 5.52. Also, the pIC50 in the experiment on MCF7 (Homo sapiens, MCF7, 72 h) is 5.15.
As to `Cn1c2cnc1OCCCCCCCCCCOc1cc3ccccc3cc1-2`, the pIC50 in the experiment on T98G (Homo sapiens, T98G, 72 h) is 4.66; with PC-3 (Homo sapiens, PC-3, 72 h) it was 4.60; with LoVo (Homo sapiens, LoVo, 72 h), 4.55; in experiment [1] (Homo sapiens, U373 MG, 72 h) it was 4.54; in the experiment with SK-MEL-28 (Homo sapiens, SK-MEL-28, 72 h), 4.48; with A549 (Homo sapiens, A549, 72 h) it was 4.70. Moreover, in the experiment with MCF7 (Homo sapiens, MCF7, 72 h), the pIC50 is 4.62.
Turning to `C=CCCOc1ncc(-c2ccccc2OC)n1C`, the pIC50 with T98G (Homo sapiens, T98G, 72 h) was 4.41; in the experiment with PC-3 (Homo sapiens, PC-3, 72 h) it was 4.60; in the experiment on LoVo (Homo sapiens, LoVo, 72 h) it was 4.62; in experiment [1] (Homo sapiens, U373 MG, 72 h) it was 4.80; in the experiment with SK-MEL-28 (Homo sapiens, SK-MEL-28, 72 h), 4.68; in the experiment with A549 (Homo sapiens, A549, 72 h), 4.66. Besides, in the experiment with MCF7 (Homo sapiens, MCF7, 72 h), the pIC50 is 4.57.
Turning to `C=CCCCCOc1ccc(C)cc1-c1cnc(OCCC=C)n1C`, the pIC50 is 4.03 in the experiment with T98G (Homo sapiens, T98G, 72 h); 4.23 with PC-3 (Homo sapiens, PC-3, 72 h); 4.39 in the experiment with LoVo (Homo sapiens, LoVo, 72 h); 4.48 in experiment [1] (Homo sapiens, U373 MG, 72 h); 4.08 with SK-MEL-28 (Homo sapiens, SK-MEL-28, 72 h); 4.23 in the experiment with A549 (Homo sapiens, A549, 72 h). Also, in the experiment on MCF7 (Homo sapiens, MCF7, 72 h), the pIC50 is 4.28.
As to `C=CCCCCOc1ccccc1-c1cnc(OCCOCC=C)n1C`, the pIC50 with T98G (Homo sapiens, T98G, 72 h) was 4.19; in the experiment with PC-3 (Homo sapiens, PC-3, 72 h), 4.44; with LoVo (Homo sapiens, LoVo, 72 h) it was 4.59; in experiment [1] (Homo sapiens, U373 MG, 72 h), 4.22; in the experiment with SK-MEL-28 (Homo sapiens, SK-MEL-28, 72 h), 4.23; with A549 (Homo sapiens, A549, 72 h), 4.47. Moreover, the pIC50 with MCF7 (Homo sapiens, MCF7, 72 h) is 4.49.
For `Cc1ccc2c(c1)-c1cnc(n1C)OCCCCCCCCO2`, the pIC50 is 4.20 in the experiment with T98G (Homo sapiens, T98G, 72 h); 4.44 in the experiment on PC-3 (Homo sapiens, PC-3, 72 h); 4.47 in the experiment on LoVo (Homo sapiens, LoVo, 72 h); 4.24 in experiment [1] (Homo sapiens, U373 MG, 72 h); 4.26 in the experiment with SK-MEL-28 (Homo sapiens, SK-MEL-28, 72 h); 4.39 with A549 (Homo sapiens, A549, 72 h). Also, in the experiment on MCF7 (Homo sapiens, MCF7, 72 h), the pIC50 was 4.47.
In the case of `C=CCCOc1ccccc1-c1cnc(S(=O)(=O)c2ccccc2)n1C`, the pIC50 in the experiment on T98G (Homo sapiens, T98G, 72 h) was below 4.00; in the experiment with PC-3 (Homo sapiens, PC-3, 72 h), 4.38; in the experiment with LoVo (Homo sapiens, LoVo, 72 h), 4.49; in experiment [1] (Homo sapiens, U373 MG, 72 h), below 4.00; in the experiment with SK-MEL-28 (Homo sapiens, SK-MEL-28, 72 h) it was 4.22; in the experiment on A549 (Homo sapiens, A549, 72 h), 4.14. In addition, the pIC50 in the experiment with MCF7 (Homo sapiens, MCF7, 72 h) is 4.17.
On to `COc1ccc2c(c1)-c1cnc(n1C)OCCCCCCCCO2`, for which the pIC50 with T98G (Homo sapiens, T98G, 72 h) was 4.17; in the experiment on PC-3 (Homo sapiens, PC-3, 72 h) it was 4.40; in the experiment on LoVo (Homo sapiens, LoVo, 72 h), 4.47; in experiment [1] (Homo sapiens, U373 MG, 72 h), 4.20; in the experiment on SK-MEL-28 (Homo sapiens, SK-MEL-28, 72 h) it was 4.24; with A549 (Homo sapiens, A549, 72 h), 4.40. Further, the pIC50 in the experiment on MCF7 (Homo sapiens, MCF7, 72 h) is 4.49.
Turning to `C=CCCCCOc1ccccc1-c1cnc(NC(=O)CCCC=C)n1C`, the pIC50 was 4.66 in the experiment with T98G (Homo sapiens, T98G, 72 h); 4.96 in the experiment on PC-3 (Homo sapiens, PC-3, 72 h); 5.00 with LoVo (Homo sapiens, LoVo, 72 h); 5.15 in experiment [1] (Homo sapiens, U373 MG, 72 h); 5.15 in the experiment on SK-MEL-28 (Homo sapiens, SK-MEL-28, 72 h); 5.10 in the experiment with A549 (Homo sapiens, A549, 72 h). The pIC50 in the experiment with MCF7 (Homo sapiens, MCF7, 72 h) was 4.66.
Take `C=CCCCCOc1ccc(OC)cc1-c1cnc(OCCC=C)n1C`: the pIC50 in the experiment with T98G (Homo sapiens, T98G, 72 h) was 4.13; with PC-3 (Homo sapiens, PC-3, 72 h), 4.37; in the experiment with LoVo (Homo sapiens, LoVo, 72 h) it was 4.48; in experiment [1] (Homo sapiens, U373 MG, 72 h), 4.17; in the experiment on SK-MEL-28 (Homo sapiens, SK-MEL-28, 72 h) it was 4.21; with A549 (Homo sapiens, A549, 72 h) it was 4.37. Also, the pIC50 with MCF7 (Homo sapiens, MCF7, 72 h) was 4.43.
